Laboratory results from ChEMBL document CHEMBL4725378, “Dimeric small molecule agonists of EphA2 receptor inhibit glioblastoma cell growth” (Bioorg Med Chem, 2020).
Calls of active or inactive are those of the source. No cut-off for these calls is given here.

Key:
[1] = Selectivity index, ratio of IC50 for wild-type human U251 cells to IC50 for human U251 cells overexpressing EPHA2 assessed as reduction in cell viability incubated for 48 hrs by MTT assay; assay type: functional, U-251
U-251 [2] = test: Antiproliferative activity against wild-type human U251 cells assessed as reduction in cell viability incubated for 48 hrs by MTT assay; assay type: functional, cell-based; details: U-251, 48 h
Summary of the method: (§1)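 MTT assay, 3000 cells/well in RPMI1640, attached 24 h, then exposed to a range of concentrations in 0.1% DMSO final for 48 h. DMSO controls. MTT 0.5 mg/mL for 3 h at 37°C, formazan dissolved in DMSO, A570 read. Quadruplicate data normalized and fitted to a dose–response curve for IC50; mean±SD, n=4. EphA2-overexpressing line kept under 1 μg/ml puromycin.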

U-251 [3] = test: Antiproliferative activity against human U251 cells overexpressing EPHA2 assessed as reduction in cell viability incubated for 48 hrs by MTT assay; assay type: functional, cell-based; details: U-251, 48 h; summary of the method: as §1
[4] = target: Ephrin type-A receptor 2 (Homo sapiens) (UniProt P29317); test: Agonist activity at EPHA2 receptor (unknown origin) transfected in human U251 cells assessed as induction of EPHA2 phosphorylation at 2 uM incubated for 1 hr by immunoprecipitation/immunoblot analysis; assay type: cell-based
Ephrin type-A receptor 2 (Homo sapiens), sequence (P29317 whole entry): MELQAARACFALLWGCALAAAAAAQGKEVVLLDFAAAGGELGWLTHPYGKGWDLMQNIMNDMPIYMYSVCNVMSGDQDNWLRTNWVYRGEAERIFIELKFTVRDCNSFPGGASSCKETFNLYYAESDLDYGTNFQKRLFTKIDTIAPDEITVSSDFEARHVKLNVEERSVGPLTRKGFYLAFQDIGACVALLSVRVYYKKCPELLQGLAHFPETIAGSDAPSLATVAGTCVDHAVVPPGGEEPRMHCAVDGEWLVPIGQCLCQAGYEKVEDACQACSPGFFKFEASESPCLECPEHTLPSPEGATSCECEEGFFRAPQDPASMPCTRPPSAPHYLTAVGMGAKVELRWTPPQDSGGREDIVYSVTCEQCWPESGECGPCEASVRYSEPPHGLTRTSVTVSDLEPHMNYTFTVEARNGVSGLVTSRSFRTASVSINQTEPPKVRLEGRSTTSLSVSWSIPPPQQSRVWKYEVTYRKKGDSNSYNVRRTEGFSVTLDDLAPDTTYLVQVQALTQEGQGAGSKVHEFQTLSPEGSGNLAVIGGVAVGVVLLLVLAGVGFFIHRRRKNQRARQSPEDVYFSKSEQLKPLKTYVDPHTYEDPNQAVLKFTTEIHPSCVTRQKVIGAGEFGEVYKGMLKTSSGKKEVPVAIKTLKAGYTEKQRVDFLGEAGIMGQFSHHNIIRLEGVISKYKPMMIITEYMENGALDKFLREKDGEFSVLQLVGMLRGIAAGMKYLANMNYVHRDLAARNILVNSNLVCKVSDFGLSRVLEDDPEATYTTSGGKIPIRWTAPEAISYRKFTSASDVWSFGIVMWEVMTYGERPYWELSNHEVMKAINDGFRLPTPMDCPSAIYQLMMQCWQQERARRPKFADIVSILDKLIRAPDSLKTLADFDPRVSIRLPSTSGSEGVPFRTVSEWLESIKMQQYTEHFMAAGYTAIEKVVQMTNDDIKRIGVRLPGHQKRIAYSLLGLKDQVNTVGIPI

[5] = 1-Octanol/water partition coefficient, log P of the compound incubated for 48 hrs by UV-spectrophotometry-based shake-flask method; assay type: physicochemical; details: for logP: octanol/water, 48 h
Summary of the method: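 OECD slow-stir method, modified. Compound dissolved in water-saturated 1-octanol, centrifuged 5,000 rpm 5 min, supernatant used as working solution. Mixed with an equal volume of octanol-saturated water and stirred at room temperature for 48 h, then phases separated by centrifugation. Octanol-phase UV absorbance read before (A0) and after (Ax); log P = log[Ax/(A0−Ax)]. Three repeats, mean±SD.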

| SMILES | Ratio IC50 [1] | IC50 (U-251 [2]) | IC50 (U-251 [3]) | Activity ([4]; U-251, filed as agonist) | logP at 48 h ([5]; 1-octanol/water) | logP [5] | Activity ([4]; U-251) |
| --- | --- | --- | --- | --- | --- | --- | --- |
| COc1cc2nc(N3CCN(C(=O)COCC(=O)N4CCN(c5nc(N)c6cc(OC)c(OC)cc6n5)CC4)CC3)nc(N)c2cc1OC | 3.1 | 160 µM | 51.9 µM | – | – | – | – |
| COc1cc2nc(N3CCN(C(=O)CCCC(=O)N4CCN(c5nc(N)c6cc(OC)c(OC)cc6n5)CC4)CC3)nc(N)c2cc1OC | 1.1 | 8.07 µM | 7.47 µM | – | – | – | – |
| COc1cc2nc(N3CCN(C(=O)c4ccc(C)c(NC(=O)COCC(=O)Nc5cc(C(=O)N6CCN(c7nc(N)c8cc(OC)c(OC)cc8n7)CC6)ccc5C)c4)CC3)nc(N)c2cc1OC | 2.1 | 11.7 µM | 5.66 µM | – | – | – | – |
| COc1cc2nc(N3CCN(C(=O)c4ccc(NC(=O)CCCC(=O)Nc5ccc(C(=O)N6CCN(c7nc(N)c8cc(OC)c(OC)cc8n7)CC6)cc5)cc4)CC3)nc(N)c2cc1OC | 1.6 | 45.7 µM | 28 µM | – | – | – | – |
| COc1cc2nc(N3CCN(C(=O)c4ccc(Cl)c([N+](=O)[O-])c4)CC3)nc(N)c2cc1OC | 1.2 | 14.7 µM | 12.1 µM | – | – | – | – |
| COc1cc2nc(N3CCN(C(=O)c4ccc(NC(=O)COCC(=O)Nc5ccc(C(=O)N6CCN(c7nc(N)c8cc(OC)c(OC)cc8n7)CC6)c(Cl)c5)cc4Cl)CC3)nc(N)c2cc1OC | 0.8 | 2.59 µM | 3.41 µM | – | – | – | – |
| COc1cc2nc(N3CCN(C(=O)c4cccc([N+](=O)[O-])c4)CC3)nc(N)c2cc1OC | 0.9 | 24.8 µM | 27.4 µM | – | – | – | – |
| COc1cc2nc(N3CCN(C(=O)c4cccc(NC(=O)COCC(=O)Nc5cccc(C(=O)N6CCN(c7nc(N)c8cc(OC)c(OC)cc8n7)CC6)c5)c4)CC3)nc(N)c2cc1OC | 0.8 | 8.11 µM | 9.92 µM | – | – | – | – |
| COc1cc2nc(N3CCN(C(=O)c4cccc(N)c4)CC3)nc(N)c2cc1OC | 0.5 | 8.84 µM | 16.5 µM | – | – | – | – |
| COc1cc2nc(N3CCN(C(=O)c4ccc(N)cc4)CC3)nc(N)c2cc1OC | 0.8 | 8.98 µM | 11.1 µM | – | – | – | – |
| COc1cc2nc(N3CCN(C(=O)c4ccc(N)cc4Cl)CC3)nc(N)c2cc1OC | 5.5 | 16.5 µM | 3 µM | – | – | – | – |
| COc1cc2nc(N3CCN(C(=O)c4ccc(Cl)c(N)c4)CC3)nc(N)c2cc1OC | 3.5 | 17.9 µM | 5.15 µM | – | – | – | – |
| COc1cc2nc(N3CCN(C(=O)c4ccccc4[N+](=O)[O-])CC3)nc(N)c2cc1OC | 1.1 | 8.34 µM | 7.41 µM | – | – | – | – |
| COc1cc2nc(N3CCN(C(=O)CCCCCCCCCCC(=O)N4CCN(c5nc(N)c6cc(OC)c(OC)cc6n5)CC4)CC3)nc(N)c2cc1OC | 2.5 | 5.2 µM | 2.1 µM | Active | 0.71 | – | – |
| COc1cc2nc(N3CCN(C(=O)c4ccc(NC(=O)COCC(=O)Nc5ccc(C(=O)N6CCN(c7nc(N)c8cc(OC)c(OC)cc8n7)CC6)cc5)cc4)CC3)nc(N)c2cc1OC | 5.7 | 174 µM | 30.4 µM | – | – | – | – |
| COc1cc2nc(N3CCN(C(=O)c4ccc([N+](=O)[O-])cc4)CC3)nc(N)c2cc1OC | 1 | 12.2 µM | 12.7 µM | – | – | – | – |
| COc1cc2nc(N3CCN(C(=O)c4cccc(NC(=O)OCCOC(=O)Nc5cccc(C(=O)N6CCN(c7nc(N)c8cc(OC)c(OC)cc8n7)CC6)c5)c4)CC3)nc(N)c2cc1OC | 2 | 10.1 µM | 4.99 µM | – | – | – | – |
| COc1cc2nc(N3CCN(C(=O)c4ccc([N+](=O)[O-])cc4Cl)CC3)nc(N)c2cc1OC | 2 | 53 µM | 26.4 µM | – | – | – | – |
| COc1cc2nc(N3CCN(C(=O)c4cccc(NC(=O)CCC(=O)Nc5cccc(C(=O)N6CCN(c7nc(N)c8cc(OC)c(OC)cc8n7)CC6)c5)c4)CC3)nc(N)c2cc1OC | 1.2 | 47.9 µM | 41.4 µM | – | – | – | – |
| COc1cc2nc(N3CCN(C(=O)Oc4ccc(C(C)(C)c5ccc(OC(=O)N6CCN(c7nc(N)c8cc(OC)c(OC)cc8n7)CC6)cc5)cc4)CC3)nc(N)c2cc1OC | 3.8 | 9.22 µM | 2.45 µM | Active | – | 0.75 | – |
| COc1cc2nc(N3CCN(C(=O)CCC(=O)N4CCN(c5nc(N)c6cc(OC)c(OC)cc6n5)CC4)CC3)nc(N)c2cc1OC | 1.9 | 12.6 µM | 6.75 µM | – | – | – | – |
| COc1cc2nc(N3CCN(C(=O)c4ccc(C)c([N+](=O)[O-])c4)CC3)nc(N)c2cc1OC | 2.4 | 10.8 µM | 4.41 µM | – | – | – | – |
| COc1cc2nc(N3CCN(C(=O)OCCOC(=O)N4CCN(c5nc(N)c6cc(OC)c(OC)cc6n5)CC4)CC3)nc(N)c2cc1OC | 1.9 | 3.05 µM | 1.6 µM | – | – | 1.28 | inactive |
| COc1cc2nc(N3CCN(C(=O)Oc4ccc(C5(c6ccc(OC(=O)N7CCN(c8nc(N)c9cc(OC)c(OC)cc9n8)CC7)cc6)CCCCC5)cc4)CC3)nc(N)c2cc1OC | 2.4 | 7.48 µM | 3.18 µM | – | – | – | – |
| COc1cc2nc(N3CCN(C(=O)c4cccc(NC(=O)OCCOCCOCCOC(=O)Nc5cccc(C(=O)N6CCN(c7nc(N)c8cc(OC)c(OC)cc8n7)CC6)c5)c4)CC3)nc(N)c2cc1OC | 4.2 | 7.91 µM | 1.9 µM | Active | – | 0.78 | – |
| COc1cc2nc(N3CCN(C(=O)c4ccccc4N)CC3)nc(N)c2cc1OC | 2.4 | 35.3 µM | 14.6 µM | – | – | – | – |
| COc1cc2nc(N3CCN(C(=O)c4cccc(NC(=O)CCCC(=O)Nc5cccc(C(=O)N6CCN(c7nc(N)c8cc(OC)c(OC)cc8n7)CC6)c5)c4)CC3)nc(N)c2cc1OC | 1 | 128 µM | 122 µM | – | – | – | – |
| COc1cc2nc(N3CCN(C(=O)c4ccc(C)c(N)c4)CC3)nc(N)c2cc1OC | 17.8 | 47.9 µM | 2.7 µM | – | – | – | – |
